Source: PubChem BioAssay
Rev-erbA mod – modulators of human Rev-erb alpha DNA binding; Rev-erbα–FITC-DNA binding, fluorescence polarization, 90 min; activity, % at 10 µM; 370,000 compounds, 0.79% hits; P20393;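 active means activity above about 14%, limit read from the data; passing the limit was not always enough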;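 further: 0% = DMSO wells with 35 nM protein and 100% = DMSO wells with 750 nM protein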
MsrA inh – bovine MsrA inhibition. 360,000 compounds, 0.75% hits. purified bovine MsrA, absorbance read-out. AID 651718. inhibition, % at 15.5 µM; in the data active means inhibition above about 4.5%;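 further: 0% = vehicle wells with enzyme and 100% = reference inhibitor wells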
ASAP1 GAP inh – blocks human ASAP1-stimulated Arf1 GTP hydrolysis | Q9ULH1 | GDP FP detection | inhibition, % at 16.5 µM | 360,000 compounds, 0.19% hits; in the data active means inhibition above about 25%;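 further: 0% = vehicle with enzyme and substrate and 100% = no enzyme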
Target sequence (Q9ULH1 325-724 limits assumed): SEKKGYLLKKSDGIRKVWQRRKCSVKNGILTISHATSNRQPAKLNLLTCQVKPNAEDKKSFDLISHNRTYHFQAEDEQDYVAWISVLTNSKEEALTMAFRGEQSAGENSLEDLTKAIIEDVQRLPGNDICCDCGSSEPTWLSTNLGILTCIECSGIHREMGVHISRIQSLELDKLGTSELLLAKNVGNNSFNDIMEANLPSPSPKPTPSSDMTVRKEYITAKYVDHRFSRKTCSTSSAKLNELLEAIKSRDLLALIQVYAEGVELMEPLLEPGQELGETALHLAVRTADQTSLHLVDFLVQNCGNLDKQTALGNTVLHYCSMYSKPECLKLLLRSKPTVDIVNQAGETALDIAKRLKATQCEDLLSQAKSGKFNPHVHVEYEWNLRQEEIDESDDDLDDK
ARFGAP1 inhibitor – rat ARFGAP1 inhibition | Q62848 | Arfgap1-stimulated ARF1 GTP hydrolysis, GDP FP detection | inhibition, % at 16.5 µM | 360,000 compounds, 0.26% hits;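 active means inhibition above a per-plate limit, mean inhibition of low control wells plus 3 SD, cut at about 25% in these data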;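 further: 0% = DMSO wells with enzyme and 100% = wells lacking Arfgap1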
Target sequence (Q62848 1-136 limits assumed): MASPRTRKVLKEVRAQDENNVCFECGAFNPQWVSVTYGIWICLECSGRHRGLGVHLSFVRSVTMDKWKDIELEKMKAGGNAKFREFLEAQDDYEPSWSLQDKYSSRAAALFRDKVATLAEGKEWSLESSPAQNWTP
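Material: rat Arfgap1 GAP domain (His6, aa 1-136), purified enzyme. Also added: human ARF1(Δ1-17)-GTP substrate. Compound dosing: 16.5 µM single point, 1.26% DMSO. Timing: enzyme reaction 120 min at 25 °C after 20 min preincubation. Signal: GDP detection by fluorescence polarization. Read-out basis: percent inhibition of GAP-stimulated GDP formation, scaled between DMSO and no-Arfgap1 medians.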
MsrA act – activators of bovine methionine sulfoxide reductase A; activation, % at 10.6 µM; purified bovine MsrA, absorbance read-out; 360,000 compounds, 0.3% hits; in the data active means activation above about 7.5%;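 further: 0% = vehicle and 100% = reference activator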
HGIII-sPLA2 inh – Inhibits HGIII-sPLA2 liposome hydrolysis, primary screen | Q9NZ20 | QFRET BODIPY PC-A2 liposome hydrolysis, fluorescence | inhibition, % at 12.2 µM | 370,000 compounds, 0.56% hits | AID 743126;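 active means inhibition above mean plus 3 SD of compounds lying within the high and low control bounds, cut at about 19% in these data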;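 further: 0% = median of test compound wells and 100% = no enzyme DMSO wells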
Numbers without * were called inactive; x = not tested or not shown. A selection: hits, their analogues and other compounds. The true share with any hit is near 2.7%.

SMILES | Rev-erbA mod | MsrA inh | ASAP1 GAP inh | ARFGAP1 inhibitor | MsrA act | HGIII-sPLA2 inh
COc1ccc(/C=N/NC(=S)Nc2ccccc2[N+](=O)[O-])cc1O | 8.6 | 2.7 | 4.8 | -0.4 | -6.1 | 20.0*
CC(=O)Nc1cc2c(cc1[N+](=O)[O-])OCCO2 | 2.6 | 4.6* | -8.7 | -0.2 | -0.1 | 4.2
N#Cc1cc(-c2ccccc2)oc1NC(=O)c1ccco1 | -2.8 | 4.6* | 6.5 | 7.0 | -3.4 | -11.6
Cc1cc(C(=O)N/N=C/C=C/c2ccc3c(c2)OCO3)n[nH]1 | 6.3 | 8.9* | -14.9 | 2.9 | -5.9 | 0.3
CCN(CC)Cc1cc(Nc2c3ccccc3nc3c4ccccc4n(C)c23)cc(CN(CC)CC)c1O | 1.0 | 2.2 | -3.5 | -5.3 | -6.1 | 21.3*
C=CCNC(=S)Nc1sc2c(c1C(=O)OCC)CC(C)(CC)OC2 (centres undefined) | 0.3 | 4.6* | -4.8 | 8.5 | 2.6 | 13.7
O=[N+]([O-])c1cc(S(=O)(=O)Nc2ccccc2)ccc1NCc1ccccc1 | -1.9 | 0.2 | 6.4 | -6.5 | 1.0 | -23.1
C1CCN(c2nc3nonc3nc2N2CCCC2)C1 | 3.4 | 5.1* | 6.1 | 10.6 | -4.4 | 2.7
O=C(c1ccccc1)c1c2c(cc3sc4ccccc4[n+]13)-c1cccc3cccc-2c13 | -7.2 | 0.6 | 5.2 | 20.2 | -1.1 | 23.4*
N#Cc1ccc(-c2nc3ccc(Br)cn3c2Cc2cccc(Cl)c2)cc1 | 6.9 | 1.3 | 0.2 | -1.9 | -3.6 | -17.1
CC(C)CCNC(=O)Cc1ccc(Nc2nc(=S)[nH]c3ccccc23)cc1 | -3.7 | 2.9 | -15.6 | 4.5 | 0.9 | 11.4
C#CCCCN([C@H](C(=O)OC)C(C)C)S(=O)(=O)c1ccccc1Br | -7.7 | x | x | x | x | 3.4
O=C(O)C(Cc1ccccc1[N+](=O)[O-])N1C(=O)c2ccccc2C1=O (centres undefined) | -1.7 | 1.6 | -2.8 | -5.2 | -7.0 | 8.1
Cc1cc(/C=C(/C#N)c2cccc(Cl)c2)c(C)n1C | 2.2 | 4.6* | 1.7 | 11.0 | -4.0 | 18.4
COCC(C)N1C(=O)Cc2c1nc(N)c1c(N)nc(N3CCN(c4ccccc4F)CC3)c(C#N)c21 (centres undefined) | -4.1 | -0.3 | -11.2 | -7.9 | -6.7 | 24.7*
O=C(c1cc(S(=O)(=O)N2CCCCC2)ccc1F)N1CCCCC1 | -2.0 | x | x | x | -6.5 | x
O=C(Nc1ccc(N2CCCC2)cc1)c1cc(Br)ccc1Cl | 3.4 | 0.8 | 21.8 | 31.6* | -3.7 | 14.5
Cc1c(C(=O)N/N=C/c2ccccc2)sc(=S)n1C | 2.8 | 3.0 | -0.8 | 25.8* | 1.4 | 14.7
O=C(c1ccc(F)cc1F)N(Cc1ccccn1)CC1CCCO1 (centres undefined) | -2.5 | x | x | x | x | 0.4
O=C(OCc1ccccc1)c1ccc(NCc2cc(O)ccc2O)cc1 | 2.5 | -0.1 | 8.5 | 10.2 | -3.3 | 25.7*
Cc1ccc(C(=O)Nc2scc(-c3ccccc3)c2C(=O)O)o1 | -1.3 | 4.6* | -3.1 | -2.0 | -6.2 | -1.7
CC(OC(=O)c1ccc(S(C)(=O)=O)c([N+](=O)[O-])c1)C(=O)NC1C2CC3CC(C2)CC1C3 (centres undefined) | -7.2 | 0.3 | 0.8 | -0.1 | -5.6 | 5.5
CC1CCCN(c2nc3nonc3nc2N2CCCC(C)C2)C1 (centres undefined) | -0.4 | 4.6* | 10.0 | 0.9 | 1.4 | -3.3
CCN(CC)c1ccc(C2N(C(=O)N3CCOCC3)CCN2S(=O)(=O)c2ccc(C)cc2)cc1 (centres undefined) | -4.5 | 4.6* | -1.9 | -0.5 | -12.2 | 3.3
CC(=O)Nc1nc(C)c(-c2csc(Nc3cccc(C(C)=O)c3)n2)s1 | 0.5 | 4.6* | 8.6 | 13.4 | -1.8 | 2.6
SMILES | Rev-erbA mod | MsrA inh | ASAP1 GAP inh | ARFGAP1 inhibitor | MsrA act | HGIII-sPLA2 inh
CCOC(=O)[C@]12CCC=C1N(Cc1ccccc1)C(=O)[C@H](CC(=O)NCC13CC4CC(CC(C4)C1)C3)C2 | 5.8 | -1.1 | -3.5 | -2.7 | -0.1 | -11.7
CC1=NN(c2ccccc2)C(=O)/C1=C/c1ccc(Cl)cc1 | 4.2 | 1.2 | -9.7 | 27.7* | -1.9 | 2.4
O=C(Nc1ccccc1)c1ccccc1NC(=O)c1ccccc1[N+](=O)[O-] | 7.9 | 0.3 | -5.2 | -6.4 | -5.8 | -7.5
CCCN1/C(=C2/SC(=S)N(CC)C2=O)C=Cc2ccccc21 | 1.2 | -0.9 | -10.2 | 12.4 | -0.8 | 14.4
CC(C)OC(=O)c1ccc(NCc2cc(O)ccc2O)cc1 | 6.3 | 0.8 | 2.5 | 6.5 | -4.5 | 22.2*
Cc1n[nH]c(=O)nc1NCc1ccccc1Cl | 1.7 | -1.1 | -7.2 | -3.9 | -2.4 | 9.9
Cc1ccc(S(=O)(=O)/N=C/N(C)C)cc1 | -2.1 | -0.4 | 8.2 | 4.2 | -3.7 | 0.4
